Screens as filed in PubChem BioAssay.
PKD1 kinase inh – PKD1 (human) kinase inhibition; Q15139; PKD1 kinase fluorescence polarization assay; inhibition, % (concentration not given with the values); 0.056% of 200,000 active; AID 797
GSH bead fluor – GSH bead compound fluorescence profile; AID 1776; 0.25% of 190,000 active; fluorescence (KMESF) at 10 µM; GSH beads flow cytometry, compound fluorescence 488/530 nm; hits give high values; in the data active = fluorescence above about 89;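 also: glutathione beads carrying GST-tagged Bcl family fusion proteins plus one bare bead set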
ABCG2 block – inhibitors of human ABCG2 transporter, ABCB1 counter-screen; inhibition, % at 6.6 µM; Q9UNQ0; IgMXP3 cells, JC-1 efflux, flow cytometry; 0.1% of 190,000 active;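 active = inhibition above 80%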
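Times: 10 min at 25 °C | Test system: Two drug-resistant human cell lines, ABCG2 and ABCB1 | Quantity: 3 million cells/mL final, two lines in 1:1 ratio | Signal: Flow cytometry, 530 nm JC-1 signal | Dosing: Compound at 6.6 µM | Controls: Nicardipine and DMSO wells | Reagent: JC-1 as fluorescent efflux pump substrate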
Avidin fluor – avidin bead compound fluorescence profile; Avidin beads, compound fluorescence 488/530 nm, flow cytometry; hits give high values; 0.38% of 220,000 active; AID 1775; fluorescence (KMESF) at 10 µM; in the data active = fluorescence above about 47
Lmaj promast – Leishmania major promastigote growth inhibition; Leishmania major promastigotes, resazurin fluorescence viability; inhibition, % at 10 µM; 9% of 200,000 active; AID 1063;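 also: promastigotes grown with compound for 44 hours at 28 °C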
ABCB1 inh – inhibitors of human ABCB1 transporter, ABCG2 counter-screen. AID 1326. inhibition, % at 6.6 µM. 0.067% of 190,000 active. CCRF-Adr cells, JC-1 efflux, flow cytometry; in the data active = inhibition above about 40%;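 also: higher value means more JC-1 retained so stronger ABCB1 efflux block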
Of the large screens only hits and unclear results are named; the others gave an inactive call. Shown is part of a subset that was picked to be rich in hits. Rule as the data show it, unless noted: active = inhibition above about 50%; inactive = the rest.

CC1NC(=O)NC1CCCCC(=O)O (centres undefined)	GSH bead fluor 243
COc1ccc(S(=O)(=O)N2CCCC2C(=O)Nc2ccc(C)cc2)cc1 (centres undefined)	none
Cc1oc(-c2ccccc2)cc1C(=O)NC1CCN(Cc2ccccc2)CC1	none (no result: PKD1 kinase inh, GSH bead fluor, ABCG2 block, Lmaj promast, ABCB1 inh)
Cc1nn(Cc2cccc(C(=O)NCC(C)C)c2)c(C)c1Br	GSH bead fluor 148
COc1ccc(-c2cc(-c3ccco3)[nH]c(=O)c2C#N)cc1OC	none (no result: PKD1 kinase inh, GSH bead fluor, ABCG2 block, Lmaj promast, ABCB1 inh)
Cc1[nH]n(-c2ccccc2)c(=O)c1C=NCCc1ccccc1	none
c1ccc(-c2nc3c(ccc4ccccc43)[nH]2)nc1	Lmaj promast 100
COCCNC(=O)C(=O)N/N=C(\C)CC(=O)Nc1cccc(C(F)(F)F)c1	none (no result: PKD1 kinase inh, GSH bead fluor, ABCG2 block, Lmaj promast, ABCB1 inh)
CCC(=O)N1CCN(c2ccnc3cc(Cl)ccc23)CC1	none (no result: PKD1 kinase inh, GSH bead fluor, ABCG2 block, Lmaj promast, ABCB1 inh)
O=c1[nH]c(-c2ccc3c(c2)OCO3)nc2c1sc(=S)n2-c1ccccc1	Lmaj promast 51
O=C1NCCCC2c3cc(O)c4ccccc4c3OC12N1CCCCC1 (centres undefined)	Lmaj promast 100.1
CCc1[nH]nc2c1C(c1ccc(Br)s1)C(C#N)=C(N)O2 (centres undefined)	Lmaj promast 99.7
N=C(N)c1ccc(/C=C/c2ccc(C(=N)N)cc2O)cc1	none (no result: PKD1 kinase inh, GSH bead fluor, ABCG2 block, Lmaj promast, ABCB1 inh)
FC(F)(F)c1nc(Oc2ccccc2)c2ccccc2n1	none
C#CCn1cc(/C=N/NC(=O)c2cc3ccccc3o2)c2ccccc21	none
c1ccc(-c2nc3ccccc3[nH]2)nc1	none
CCCCOc1ccc(C)cc1CN(CCO)CCO	none
O=C(O)c1cccc(NC2=C(Cl)C(=O)c3ccccc3C2=O)c1	Lmaj promast 66
COc1cccc2[nH]c3c(N4CCN(Cc5ccc6c(c5)OCO6)CC4)ncnc3c12	Lmaj promast 89.0
CC1=C(C(=O)Nc2cccnc2)C(c2cccnc2)n2nc(-c3cccs3)nc2N1 (centres undefined)	Lmaj promast 84
Cc1ccccc1N1CC(C(=O)O)CC1=O (centres undefined)	none
Cc1ccc(C(=O)N/C(=C/c2ccc(-c3cc(C(F)(F)F)ccc3Cl)o2)C(=O)NCc2cccnc2)cc1	none
COCC(C)n1c(SCC(=O)N2CCCCC2)nc2ccccc2c1=O (centres undefined)	none
Cc1cccn2c(Nc3ccccc3)c(-c3ccccn3)nc12	none
C/C(=N\Nc1nc2ccccc2[nH]1)c1cc2ccccc2o1	Lmaj promast 67.6
Cc1ccc(OCC(=O)OC2CCS(=O)(=O)C2)cc1 (centres undefined)	none
O=C(Nc1nc(-c2ccccc2)c(-c2ccccc2)s1)c1ccc(S(=O)(=O)N2CCCCC2)cc1	Lmaj promast 98.6
Cc1cccc(OCCC(=O)NCC(=O)Nc2cccc(C)c2C)c1	Lmaj promast 60.9
O=C(Nc1nnc(COc2ccc(F)cc2)s1)Nc1ccccc1F	none (no result: PKD1 kinase inh, GSH bead fluor, ABCG2 block, Lmaj promast, ABCB1 inh)
CCn1c(COc2cc(C)ccc2C(C)C)nnc1SCC(=O)Nc1nccs1	none
CCOC(=O)N1CCC(N2CCCC(C(=O)c3ccc4cc(OC)ccc4c3)C2)CC1 (centres undefined)	Lmaj promast 97.7
C=CCOc1ccc(C(=O)CC)cc1OC	none
CCCC(C(=O)NCC1CCCO1)N(Cc1ccco1)C(=O)CNS(=O)(=O)c1ccccc1 (centres undefined)	none
CC1CC(NC(=O)CCn2c(=O)oc3ccccc32)CC(C)(C)C1 (centres undefined)	Lmaj promast 99
CCN1C(=O)/C(=C/C=C2/Sc3ccccc3N2CCO)SC1=S	none
Oc1ccc(CN2CCc3ccccc3C2)c2cccnc12	Lmaj promast 100
COc1ccc(NC(=O)CCN2CCN(S(=O)(=O)c3cc(Cl)ccc3OC)CC2)cc1	Lmaj promast 81.7
Cc1cc(C(=O)CSc2nc(N)cc(N)n2)c(C)n1-c1cccc(F)c1	Lmaj promast 77
CCOC(=O)C1(CCc2ccccc2)CCN(Cc2ccc(O)cc2)CC1	Lmaj promast 95.4
CCCCCc1ccc(OCCCC[n+]2ccccc2)c(CCCCC)c1	Lmaj promast 101
Cc1nc(/C=C/c2ccccc2)[nH]c(=O)c1-c1ccccc1	none
CC/C(=C/c1sc2ccccc2[n+]1CC)SC	Lmaj promast 91.5
Cc1nn(C)c(C)c1/C=N/NC(=O)c1csc2ccccc12	none
COc1ccc(/C=C(\C#N)C(=O)C(C)(C)n2cncn2)cc1	none
COCCCNC(=O)c1cccn2c(=O)c3cc4ccccc4cc3nc12	Lmaj promast 90
CNS(=O)(=O)c1cnccc1N1CCN(C)CC1	none
COCCNC(=O)/C(C#N)=C/c1cn(CC(=O)NCc2ccco2)c2ccccc12	none
O=C(Oc1ccccc1C(=O)Nc1ccccc1)c1ccccc1Br	none (no result: ABCB1 inh)
CCOc1ccccc1NC(=O)Cn1cnc2c(nnn2-c2cccc(OC)c2)c1=O	none
COc1cc(NC(=O)c2cccs2)c(C(=O)OCC(=O)c2cc(C)n(-c3ccccc3)c2C)cc1OC	none
CCC(C)(C)c1ccc(Oc2cccc(C(=O)O)c2)cc1	none (no result: PKD1 kinase inh, GSH bead fluor, ABCG2 block, Lmaj promast, ABCB1 inh)
COc1ccc(NC(=O)Cn2ncc(Cl)c(Cl)c2=O)cc1S(=O)(=O)N1CCOCC1	Lmaj promast 86.5
Cc1ccc(CNC(=O)CNC(=S)N(Cc2ccccc2)Cc2cccnc2)cc1	Lmaj promast 97
COc1ccc(N2CCc3c(C)nc4c(OC)cc(OC)cc4c32)cc1	Lmaj promast 100.0
Cc1ccc(S(=O)(=O)N(CC(O)CN(C)C)c2ccccc2)cc1 (centres undefined)	none
CCOc1ccccc1-c1cc(C(=O)N/N=C/c2ccc3c(c2)OCO3)c2ccccc2n1	Lmaj promast 51
COc1cc(/C=N/Nc2ccc(Cl)c(C(=O)O)c2)ccc1OC(=O)c1ccco1	none
CCCOc1ccccc1C1C(C(=O)OC)=CN(C(C)C)C=C1C(=O)OC	Lmaj promast 100
Nc1nc(-c2ccc3c(c2)OCCO3)cs1	none
O=C(C1CC1)N(Cc1ccco1)c1nc(-c2ccccc2)cs1	Lmaj promast 57.8
COc1cc(CNc2ccc(S(N)(=O)=O)cc2)ccc1OCC(=O)NC1CCCCC1	none
Cn1cc(Cl)c(C(=O)Nc2cccc(Cl)c2Cl)n1	none
CN(Cc1ccc(Cl)cc1)C(=O)CCl	none
CCc1ccc(NC(=O)N(Cc2cccnc2)Cc2ccco2)cc1	Lmaj promast 90
CCOc1ccc(N2C(=O)CS/C2=N/NC(=O)COc2ccc3ccccc3c2)cc1	Lmaj promast 99
FC(F)Sc1ccc(N=C2NN=C(c3ccc4c(c3)OCCO4)CS2)cc1	Lmaj promast 55.1
CC1CN(C(=O)/C=C/c2cccc([N+](=O)[O-])c2)CC(C)O1 (centres undefined)	none (no result: GSH bead fluor, ABCG2 block, Avidin fluor, ABCB1 inh)
CSc1ccccc1NC(=O)CSc1nnnn1-c1ccccc1SC	Lmaj promast 67
